Test results: article PMC12328631 (Nature Communications, 2025)
pIC50: −log10 of the molar value. Each block holds one molecule with its values, some of them ahead of it. Peptide text beside a SMILES is read from it. * marks the point of attachment. Cbz = O=C(OCc1ccccc1)*

What was measured:
Sec61 translocon = Sec61 translocon (Homo sapiens, UniProt P61619); test: RELITE assay, FLuc equipped with the SP of CD4; format: cell-based; conditions: for response of the RELITE assay (FLuc/RLuc ratio): Fig. S8b; for response of the RELITE assay (FLuc/RLuc ratio) / effect on FLuc activity (FLuc/RLuc ratio): HEK293, 6 hours; for effect on FLuc/RLuc ratio: Fig. 1h, 6 hours of treatment, non-selective Sec61 inhibitors; for effect on FLuc activity (FLuc/RLuc ratio): Tunicamycin 10 μg/ml, Thapsigargin 3 μM
HA-FLuc = HA-FLuc protein levels by western blotting; format: cell-based, human; conditions: total cell extract, 6 h
Method in brief: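 HEK293 cells were transfected with the IRES vector and replated after 8 h, then treated 16 h later for up to 6 h. Total extracts were made in B-Buffer (50 mM HEPES, 150 mM NaCl, 1% Triton X-100, protease inhibitors) and equalised by Bradford. Cytosolic and membrane fractions came from syringe lysis and differential centrifugation. Western blots used anti-HA, with GAPDH and calnexin as fraction markers.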

PD-L1 = format: cell-based, human; conditions: read-out: IC50 (PD-L1-HA protein levels); GB138 stably expressing SPnPD-L1-HA, 0 to 20 μM, 24 hours (Fig. S4)
Method in brief: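 GB138 glioblastoma cells stably expressing SPnPD-L1-HA were kept at 37 °C in DMEM with 10% FBS, 2 mM L-Gln and 400 μg/ml G418. Cells were exposed to test compounds at 0 to 20 μM for 24 h. Extracts in Triton-containing B-Buffer were resolved by SDS-PAGE and PD-L1-HA levels quantified by western blot with ECL, using calnexin as loading control. IC50 was taken from the titration curve.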

[1] = tested on: Firefly luciferase (FLuc) reporter equipped with the SP of CD4; test: FLuc enzymatic activity in HEK293 transfected with the IRES-vector; format: cell-based, human
Method in brief: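 HEK293 cells were transiently transfected with a bicistronic IRES vector carrying the CD4 signal peptide-FLuc reporter. For fractionation, cells were treated 24 h post-transfection for 6 h, mechanically lysed and ultracentrifuged into P100 and S100 fractions, and FLuc was read on each. For the time course, cells were replated 8 h post-transfection, treated 16 h later, and FLuc was read up to 6 h. For the chase, 100 µg/ml cycloheximide was added for 2 h after 6 h treatment.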

GB138 cells = test: Cell viability assay; format: cell-based, human; conditions: GB138 (Fig. S5)

Molecule: C[C@H]1CCC/C=C/[C@@H]2C[C@H](O)C[C@H]2[C@H](O)/C=C/C(=O)O1 [Brefeldin A]
response of the RELITE assay (FLuc/RLuc ratio) (Sec61 translocon): not responding

pIC50 (PD-L1): ~4.70
CADA effect on FLuc activity under co-treatment with cycloheximide (CHX) (Sec61 translocon; Fig. S1b, CADA 20 μM + CHX 100 μg/ml, 6 hours): abrogated the CADA effect
Molecule: C=C1CN(S(=O)(=O)c2ccc(C)cc2)CCCN(Cc2ccccc2)CCCN(S(=O)(=O)c2ccc(C)cc2)C1 [CADA, Cyclotriazadisulfonamide]
total HA-FLuc protein levels (western blotting) (HA-FLuc): significant reduction of the total HA-FLuc protein levels
FLuc activity after cell fractionation ([1]; Fig. 1d, S100 vs P100): increased FLuc activity only in the cytosolic S100 fraction

Molecule: C[C@@H]1C[C@@H]([C@H](O)CC2CC(=O)NC(=O)C2)C(=O)[C@@H](C)C1 [Cycloheximide]
response of the RELITE assay (FLuc/RLuc ratio) (Sec61 translocon): not responding

Molecule: CC1(C)C(N(O)C(=O)Nc2ccc(Cl)cc2)N(c2ccc(Cl)cc2)C(=O)N1CC(=O)N/N=C/C=C/c1ccc([N+](=O)[O-])o1 (stereo not shown) [Eeyarestatin 1]
total HA-FLuc protein levels (western blotting) (HA-FLuc): significant reduction of FLuc protein levels
effect on FLuc/RLuc ratio (Sec61 translocon): significant reduction of the FLuc/RLuc ratio

response of the RELITE assay (FLuc/RLuc ratio) (Sec61 translocon): not responding
Molecule: CCN(CCO)CCCC(C)Nc1ccnc2cc(Cl)ccc12 (stereo not shown) [Hydroxychloroquine]

Molecule: CC(C)C[C@@H](C=O)NC(=O)[C@H](CC(C)C)NC(=O)[C@H](CC(C)C)NC(=O)OCc1ccccc1 [MG132] (Cbz-Leu-Leu-Leu-aldehyde)
FLuc enzymatic activity over time ([1]; Fig. 1e, up to 6 h): time-dependent increment of the FLuc enzymatic activity

Molecule: CC(=C\C=C\C(C)=C\[C@H](O)[C@@H](O)C[C@H](C)O)/C=C(C)/C=C/C(=O)O[C@H]1CCCC(=O)O[C@@H]([C@@H](C)C/C(C)=C/[C@@H](C)[C@H](O)C[C@@H](C)O)C/C=C(\C)C[C@@H]1C [Mycolactone]
effect on FLuc/RLuc ratio (Sec61 translocon): significant elevation of the FLuc/RLuc ratio

response of the RELITE assay (FLuc/RLuc ratio) (Sec61 translocon): not responding
Molecule: COc1ccc(C[C@H](N)C(=O)N[C@H]2[C@@H](O)[C@H](n3cnc4c(N(C)C)ncnc43)O[C@@H]2CO)cc1 [Puromycin]

Molecule: C/C=C(/C)C(=O)O[C@H]1C(C)=C2[C@H]([C@@H]1OC(=O)CCCCCCC)[C@@](C)(OC(C)=O)C[C@H](OC(=O)CCC)[C@@]1(O)[C@H]2OC(=O)[C@@]1(C)O [Thapsigargin]
effect on FLuc activity (FLuc/RLuc ratio) (Sec61 translocon; Fig. S1b): failed to increase activity
response of the RELITE assay (FLuc/RLuc ratio) (Sec61 translocon): not responding

Molecule: Tunicamycin
effect on FLuc activity (FLuc/RLuc ratio) (Sec61 translocon; Fig. S1b): significant elevation of the FLuc activity
toxicity in cell viability assay (GB138 cells): highly toxic for the cells
